The test system of data set [1] is Plasma. Kind of data set: Protein binding in pooled human plasma by microdialysis. Format: ADME, cell-free. Summed up: (§1)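 In vitro microdialysis at 20, 40, 80, 160 and 320 μg/ml drug, in triplicate, at 37°C. Matrices were THB with 40 g/liter BSA or HSA, pooled adult bovine serum, or untreated pooled human plasma. Probes were perfused with lactated Ringer at 2.0 μl/min, with recovery set in Ringer alone. Samples were taken over a 30-min period and assayed by HPLC-UV. Binding = 1 − dialysate/(recovery × total).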

In data set [2] the test system is Escherichia coli. The data set is described as follows: Antimicrobial activity against Escherichia coli ATCC 25922 by serial dilution twofold broth microdilution method in presence of 40 g/L bovine serum albumin. Format: functional. Conditions: in the assay text read “macrodilution” for “microdilution”. Summed up: (§2)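 Broth macrodilution, serial twofold dilutions, run per CLSI guidelines. Media were MHB (E. coli) or THB (S. pneumoniae), used with or without 40 g/liter BSA or HSA; supplemented broth was 0.2-μm filtered and adjusted to pH 7.4. Inoculum came from overnight 5% sheep blood agar colonies set to 0.5 McFarland in saline and diluted in broth to ~5 × 10⁵ CFU/ml. Six determinations; values reported as modes.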

Data set [3] concerns Escherichia coli. The data set is described as follows: Antimicrobial activity against Escherichia coli ATCC 25922 assessed as growth rate constant. Format: functional. Summed up: (§3)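 Constant-concentration time-kill curves, 6 h, in triplicate. […] Inoculum of ~5 × 10⁵ CFU/ml was grown 2 h before drug was added. Samples taken 0–6 h were counted by droplet plating after 20–24 h at 37°C. A two-compartment model (susceptible plus persister cells) was fitted simultaneously across conditions to obtain growth and maximal kill rate constants.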

The target of data set [4] is T1, Albumin (Bos taurus, UniProt P02769). Kind of data set: Binding affinity to pooled adult bovine serum albumin. Format: ADME. The following applies: cattle, read-out: PB (converted). Summed up: as §1
T1 sequence (P02769 whole entry): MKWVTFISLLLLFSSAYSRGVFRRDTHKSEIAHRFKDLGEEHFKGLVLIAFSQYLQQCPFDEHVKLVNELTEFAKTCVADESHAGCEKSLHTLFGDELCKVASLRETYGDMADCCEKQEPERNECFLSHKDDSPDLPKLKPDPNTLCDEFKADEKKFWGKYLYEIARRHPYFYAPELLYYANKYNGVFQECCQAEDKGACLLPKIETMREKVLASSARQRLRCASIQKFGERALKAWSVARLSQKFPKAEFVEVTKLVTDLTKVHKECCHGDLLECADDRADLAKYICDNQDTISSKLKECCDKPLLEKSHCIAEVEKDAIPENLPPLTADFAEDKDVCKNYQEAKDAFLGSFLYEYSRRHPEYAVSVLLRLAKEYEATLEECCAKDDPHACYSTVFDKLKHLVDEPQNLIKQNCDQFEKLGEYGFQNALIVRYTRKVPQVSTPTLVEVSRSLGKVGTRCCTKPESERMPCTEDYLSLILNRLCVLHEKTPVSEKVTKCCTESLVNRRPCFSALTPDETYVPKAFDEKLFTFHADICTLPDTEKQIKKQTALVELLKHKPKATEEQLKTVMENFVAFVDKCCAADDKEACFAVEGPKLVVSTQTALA
In data set [5] the test system is Escherichia coli. Kind of data set: Bactericidal activity against Escherichia coli ATCC 25922 at 8 times MIC after 24 hrs by time kill analysis. Format: functional, organism-based.
Data set [6] has as its target Albumin (Homo sapiens, UniProt P02768). The data set is described as follows: Binding affinity to human serum albumin in THB medium containing 40 g/L HSA. Format: ADME. The following applies: human serum albumin (40 g/L) in THB medium, read-out: PB (converted). Summed up:
as §1

Data set [7] has as its system Streptococcus pneumoniae. Kind of data set: Antimicrobial activity against penicillin-sensitive Streptococcus pneumoniae ATCC 6303 assessed as growth rate constant. Format: functional. The method in brief:
as §3

The target in data set [8] is T1, Albumin. The data set is described as follows: Binding affinity to bovine serum albumin in THB medium containing 40 g/L BSA. Format: ADME. Conditions: cattle, bovine serum albumin (40 g/L) in THB medium; read-out: PB (converted). Summed up: as §1
For data set [9], the system named is Escherichia coli. Kind of data set: Antimicrobial activity against Escherichia coli ATCC 25922 assessed as maximum killing rate constant. Format: functional. The method in brief: as §3
In data set [10] the test system is Streptococcus pneumoniae. The data set is described as follows: Antimicrobial activity against penicillin-sensitive Streptococcus pneumoniae ATCC 6303 by serial dilution twofold broth microdilution method in presence of 40 g/L human serum albumin. Format: functional. Conditions: in the assay text read “macrodilution” for “microdilution”. The method in brief: as §2

In data set [11] the test system is Streptococcus pneumoniae. Kind of data set: Antimicrobial activity against penicillin-sensitive Streptococcus pneumoniae ATCC 6303 by serial dilution twofold broth microdilution method. Format: functional. The following applies: in the assay text read “macrodilution” for “microdilution”. The method in brief:
as §2

For data set [12], the system named is Streptococcus pneumoniae. Kind of data set: Antimicrobial activity against penicillin-sensitive Streptococcus pneumoniae ATCC 6303 by serial dilution twofold broth microdilution method in presence of 40 g/L bovine serum albumin. Format: functional. The following applies: in the assay text read “macrodilution” for “microdilution”. The method in brief: as §2

For data set [13], the system named is Streptococcus pneumoniae. The data set is described as follows: Antimicrobial activity against penicillin-sensitive Streptococcus pneumoniae ATCC 6303. Format: functional, organism-based. Summed up: as §2
Data set [14] in a line: Plasma protein binding in healthy human 1t […], iv administered as single dose by LC-MS-MS method. Format: ADME, organism-based. The following applies: read-out: PPB (converted).
The subject of data set [15] is Streptococcus pneumoniae. Kind of data set: Antimicrobial activity against penicillin-sensitive Streptococcus pneumoniae ATCC 6303 assessed as maximum killing rate constant. Format: functional. The method in brief:
as §3

Data set [16] relates to Streptococcus pneumoniae. The data set is described as follows: Bactericidal activity against penicillin-sensitive Streptococcus pneumoniae ATCC 6303 at 8 times MIC after 24 hrs by time kill analysis. Format: functional, organism-based.
The subject of data set [17] is Streptococcus pneumoniae. Kind of data set: Antimicrobial activity against penicillin-sensitive Streptococcus pneumoniae ATCC 6303 in presence of bovine serum albumin. Format: functional, organism-based. Summed up:
as §2

Data set [18] concerns Escherichia coli. The data set is described as follows: Antimicrobial activity against Escherichia coli ATCC 25922. Format: functional, organism-based. Summed up:
as §2

In data set [19] the test system is Escherichia coli. The data set is described as follows: Antimicrobial activity against Escherichia coli ATCC 25922 by serial dilution twofold broth microdilution method. Format: functional. Conditions: in the assay text read “macrodilution” for “microdilution”. The method in brief: as §2
The subject of data set [20] is Escherichia coli. The data set is described as follows: Antimicrobial activity against Escherichia coli ATCC 25922 by in presence of human serum albumin. Format: functional, organism-based. The method in brief:
as §2

Data set [21] relates to Streptococcus pneumoniae. Kind of data set: Antimicrobial activity against penicillin-sensitive Streptococcus pneumoniae ATCC 6303 in presence of human serum albumin. Format: functional, organism-based. The method in brief:
as §2

Data set [22] deals with Escherichia coli. The data set is described as follows: Antimicrobial activity against Escherichia coli ATCC 25922 by serial dilution twofold broth macrodilution method in presence of 40 g/L human serum albumin.
The subject of data set [23] is Escherichia coli. The data set is described as follows: Antimicrobial activity against Escherichia coli ATCC 25922 in presence of bovine serum albumin. Format: functional, organism-based. Summed up: as §2
Data set [24] concerns Plasma. Kind of data set: Plasma protein binding in human at 400 ug/ml. Format: ADME, cell-free.
Data set [25] can be described thus: Plasma protein binding in human at < 100 ug/ml. Conditions: read-out: PPB (converted). Format: ADME, cell-free.
The test system of data set [26] is Escherichia coli. Kind of data set: Bactericidal activity against Escherichia coli ATCC 25922 at 8 times MIC after 24 hrs by time kill analysis in presence of 40 g/L human serum albumin. Format: functional, organism-based.
Data set [27] has as its system Streptococcus pneumoniae. The data set is described as follows: Bactericidal activity against penicillin-sensitive Streptococcus pneumoniae ATCC 6303 at 8 times MIC after 6 hrs by time kill analysis in presence of 40 g/L bovine serum albumin.
The test system of data set [28] is Escherichia coli. The data set is described as follows: Bactericidal activity against Escherichia coli ATCC 25922 at 8 times MIC after 6 hrs by time kill analysis in presence of 40 g/L bovine serum albumin.
Data set [29] relates to Streptococcus pneumoniae. Kind of data set: Bactericidal activity against penicillin-sensitive Streptococcus pneumoniae ATCC 6303 at 8 times MIC after 24 hrs by time kill analysis in presence of 40 g/L human serum albumin. Format: functional, organism-based.

Values after ≈ are worked out from the molar mass of the structure shown. Active and inactive are the calls of the source. The calls are words filed in the database; no cut-off is given here.

Sequence of Albumin (Homo sapiens, UniProt P02768) (P02768 whole entry): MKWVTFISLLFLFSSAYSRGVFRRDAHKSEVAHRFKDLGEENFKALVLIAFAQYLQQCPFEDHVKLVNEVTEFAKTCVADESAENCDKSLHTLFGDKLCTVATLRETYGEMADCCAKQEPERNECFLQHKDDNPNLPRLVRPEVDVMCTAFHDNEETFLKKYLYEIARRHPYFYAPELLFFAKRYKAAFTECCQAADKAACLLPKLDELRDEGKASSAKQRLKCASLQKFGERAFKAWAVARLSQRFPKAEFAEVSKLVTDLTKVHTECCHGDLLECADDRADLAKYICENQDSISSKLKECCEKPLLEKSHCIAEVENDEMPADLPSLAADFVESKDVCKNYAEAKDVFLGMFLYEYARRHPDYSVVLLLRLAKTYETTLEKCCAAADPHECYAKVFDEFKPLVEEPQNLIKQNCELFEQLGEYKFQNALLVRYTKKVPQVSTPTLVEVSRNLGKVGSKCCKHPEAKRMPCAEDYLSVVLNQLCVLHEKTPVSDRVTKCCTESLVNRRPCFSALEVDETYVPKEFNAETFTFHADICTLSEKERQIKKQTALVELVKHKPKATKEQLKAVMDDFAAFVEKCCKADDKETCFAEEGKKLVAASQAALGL

With `C[C@@H](O)[C@H]1C(=O)N2C(C(=O)O)=C(S[C@@H]3CN[C@H](C(=O)Nc4cccc(C(=O)O)c4)C3)[C@H](C)[C@H]12` [ERTAPENEM], in the data set on Plasma [1], the PPB turned out to be 73.8%. Besides, the MIC in the data set with Escherichia coli [2] is 0.015 µg/mL; in the data set on Streptococcus pneumoniae [10], 0.025 µg/mL; against Streptococcus pneumoniae [11] it was 0.025 µg/mL (≈ 0.0526 µM); with Streptococcus pneumoniae [12] it was 0.025 µg/mL; in the data set on Escherichia coli [19], 0.015 µg/mL (≈ 0.0315 µM); in the data set on Escherichia coli [22], 0.03 µg/mL. Moreover, the Ks was determined as 2.76 h⁻¹ in the data set with Escherichia coli [3] and 2.28 h⁻¹ in the data set on Streptococcus pneumoniae [7]. Further, the fraction unbound on Albumin [4] was 0.617; on Albumin [6], 0.822; at Albumin [8], 0.876; in data set [14], 0.16. Besides, the outcome with Escherichia coli [5] and in the data set on Streptococcus pneumoniae [16] was Active. For the same compound, the Kkmax is 6.02 h⁻¹ with Escherichia coli [9] and 3.28 h⁻¹ in the data set with Streptococcus pneumoniae [15]. For the same compound, the EC50 in the data set on Streptococcus pneumoniae [13] stood at 0.01 µg/mL (≈ 0.021 µM); in the data set on Streptococcus pneumoniae [17] it was 0.01 µg/mL; with Escherichia coli [18], 0.01 µg/mL (≈ 0.021 µM); in the data set on Escherichia coli [20] it was 0.014 µg/mL; in the data set on Streptococcus pneumoniae [21], 0.019 µg/mL; in the data set with Escherichia coli [23], 0.02 µg/mL.

Turning to `CO/N=C(\C(=O)N[C@@H]1C(=O)N2C(C(=O)O)=C(CSc3nc(=O)c(=O)[nH]n3C)CS[C@H]12)c1csc(N)n1` [CEFTRIAXONE], the PPB with Plasma [1] stood at 76.8%; in the data set with Plasma [24] it was 60%. For the same compound, the fraction unbound was 0.693 at Albumin [4]; 0.431 on Albumin [6]; 0.798 at Albumin [8]; 0.17 in [14]; 0.1 in data set [25].

As to `CO/N=C(\C(=O)N[C@@H]1C(=O)N2C(C(=O)O)=C(CSc3nc(=O)c(O)nn3C)CS[C@H]12)c1csc(N)n1` [CEFTRIAXONE], the MIC amounted to 0.064 µg/mL with Escherichia coli [2]; 0.16 µg/mL with Streptococcus pneumoniae [10]; 0.01 µg/mL (≈ 0.018 µM) against Streptococcus pneumoniae [11]; 0.02 µg/mL in the data set on Streptococcus pneumoniae [12]; 0.064 µg/mL (≈ 0.115 µM) in the data set on Escherichia coli [19]; 2 µg/mL in the data set with Escherichia coli [22]. Moreover, the Ks in the data set with Escherichia coli [3] is 2.4 h⁻¹; in the data set with Streptococcus pneumoniae [7], 1.56 h⁻¹. Moreover, the outcome with Escherichia coli [5] and in the data set on Streptococcus pneumoniae [16] was Active. In addition, the outcome in the data set on Escherichia coli [26], in the data set on Streptococcus pneumoniae [27], in the data set on Escherichia coli [28] and in the data set on Streptococcus pneumoniae [29] was inactive. Also, the Kkmax stood at 6.34 h⁻¹ with Escherichia coli [9] and 3.59 h⁻¹ in the data set with Streptococcus pneumoniae [15]. In addition, the EC50 came to 0.004 µg/mL (≈ 0.00721 µM) in the data set with Streptococcus pneumoniae [13]; 0.015 µg/mL with Streptococcus pneumoniae [17]; 0.027 µg/mL (≈ 0.0487 µM) in the data set with Escherichia coli [18]; 1.1 µg/mL in the data set with Escherichia coli [20]; 0.084 µg/mL in the data set on Streptococcus pneumoniae [21]; 0.057 µg/mL in the data set with Escherichia coli [23].
